NPY1 pot ag – potentiates or activates human NPY-Y1 receptor. P25929. NPY-Y1 expressing cells, potentiator/agonist activation. activation, % at 3.6 µM. hit rate 0.37% among 220,000. AID 1304; in the data active = activation above about 33%, passing the limit was not always enough;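 also: cells stimulated with NPY at EC10 then isoproterenol at EC100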
Target sequence (P25929 whole entry, looked up): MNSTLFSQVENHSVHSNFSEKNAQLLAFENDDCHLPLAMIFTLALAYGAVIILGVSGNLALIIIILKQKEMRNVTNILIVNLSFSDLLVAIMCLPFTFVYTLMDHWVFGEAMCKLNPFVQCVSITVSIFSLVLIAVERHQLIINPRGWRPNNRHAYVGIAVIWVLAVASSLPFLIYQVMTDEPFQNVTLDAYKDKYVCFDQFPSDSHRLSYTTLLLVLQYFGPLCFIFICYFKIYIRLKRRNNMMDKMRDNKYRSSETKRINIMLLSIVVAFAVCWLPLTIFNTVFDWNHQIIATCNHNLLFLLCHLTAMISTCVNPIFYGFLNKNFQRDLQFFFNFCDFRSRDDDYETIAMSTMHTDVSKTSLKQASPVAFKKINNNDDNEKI
NPY Y1 blocker – NPY-Y1 (human) receptor antagonism. P25929. HEK293-CNG Y1 cells, membrane potential fluorescence; NPY at EC95, then isoproterenol. inhibition, % at 3.6 µM. hit rate 1% among 200,000;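 active = inhibition above the campaign mean inhibition of all tested compounds plus 3 SD, cut at about 20% in these data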
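Benchmarks – high control isoproterenol alone, low control NPY with isoproterenol · Material – HEK293 Y1/CNG channel cell line · Times – dye 3 h, compound 60 min room temperature, stimulation 45 min · Probe or stimulus – NPY (25 nM), isoproterenol (1 µM), Ro 20-1724 (25 µM) · Evaluation – % inhibition of NPY effect · Signal – fluorescence, membrane potential probe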
NPY-Y2 antag – antagonists of human neuropeptide Y receptor Y2 | NPY-Y2 expressing cells, antagonist mode | P49146 | hit rate 0.99% among 140,000 | inhibition, % at 2.7 µM; in the data active = inhibition above about 17%
NPY-Y2 PAM-ag – potentiators or agonists of human neuropeptide Y receptor Y2; cells expressing NPY-Y2, potentiator/agonist read-out; activation, % at 3.6 µM; hit rate 0.45% among 220,000; AID 1359; in the data active = activation above about 27%;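 also: cells stimulated with NPY near EC25 plus isoproterenol at EC100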
NPY-Y2 pot conf – confirmation of human NPY-Y2 receptor potentiators or agonists; shares compounds with NPY-Y2 PAM-ag; cell-based NPY-Y2 potentiator/agonist assay; activation, % at 3.6 µM; hit rate 20% among 450; AID 1539; in the data active = activation above about 33%
NPY-Y1 potentiator – potentiates or activates NPY-Y1, counter-screen for NPY-Y2 hits; shares compounds with NPY-Y2 PAM-ag; hit rate 20% among 450; activation, % at 3.6 µM; Y1 HEK293-CNG cells, membrane potential fluorescence; AID 1651; in the data active = activation above about 45%;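 also: cells stimulated with submaximal NPY then isoproterenol with phosphodiesterase inhibitor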
NPY-Y1 ag 2 – human NPY-Y1 agonism as NPY-Y2 potentiator counter-screen | hit rate 37% among 450 | shares compounds with NPY-Y2 PAM-ag | HEK293 Y1-CNGC, membrane potential fluorescence | AID 1702 | activation, % at 3.6 µM;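 active = activation above the mean of DMSO-only control wells plus 3 SD, cut at about 18% in these data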;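 also: cells stimulated with 1 µM isoproterenol plus the PDE inhibitor Ro 20-1724; Y1 agonists lower the membrane potential dye signal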
CNGC inh – counter-screen for NPY-Y2 potentiators: inhibitors of CNG channel activity. HEK293-CNG parental, isoproterenol cAMP, membrane potential fluorescence. AID 1703. inhibition, % at 3.6 µM. shares compounds with NPY-Y2 PAM-ag. hit rate 32% among 450;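 active = inhibition above the control-well mean plus 3 SD of those wells, cut at about 22% in these data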
NPY-Y2 ag 2 – activates human NPY-Y2 receptor in potentiator counter-screen; shares compounds with NPY-Y2 PAM-ag; HEK293 Y2/CNGC cells, membrane potential fluorescence, agonist mode; activation, % at 3.6 µM; hit rate 56% among 450; AID 1710;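 active = activation above the mean of solvent-only control wells plus 3 SD, cut at about 10% in these data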;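 also: cells stimulated by isoproterenol with no NPY added so direct agonism is tested; agonism lowers probe fluorescence through less cAMP and CNG channel opening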
Numbers stand for hits; - = inactive; . = no result shown. Rows were chosen to be rich in hits. Some 1.8% of all compounds tested hit in one or more screens of this group.

SMILES	NPY1 pot ag	NPY Y1 blocker	NPY-Y2 antag	NPY-Y2 PAM-ag	NPY-Y2 pot conf	NPY-Y1 potentiator	NPY-Y1 ag 2	CNGC inh	NPY-Y2 ag 2
Cc1ccc(NC(=O)CN(C)CC(=O)Nc2ccccc2Oc2ccccc2)cc1	-	-	.	-	.	.	.	.	.
CCSc1nc(C2CC2)cc(-c2ccco2)c1C#N	-	-	-	-	.	.	.	.	.
Cc1ccc(CN2CCNC(=O)C2CC(=O)N2CCN(c3ncccn3)CC2)o1 (stereo not given)	-	-	.	-	.	.	.	.	.
Cc1[nH]c(=S)c(C#N)c(-c2ccco2)c1C(=O)N(C)C	-	-	.	-	.	.	.	.	.
CN(C)c1cccc(/C=C(\C#N)c2ccccc2)c1	-	.	.	-	.	.	.	.	.
C/C(N)=C(/C#N)C(=O)CSc1nn(-c2ccc(Cl)cc2)c(=S)s1	-	-	.	35	-	-	-	-	10.0
CC(C)c1nnc(NC(=O)CCC(=O)Nc2ccc3cn[nH]c3c2)s1	-	.	.	39	-	-	-	-	13
O=C(Nc1cc(S(=O)(=O)N2CCCCC2)ccc1Cl)c1ccccc1NS(=O)(=O)c1ccc(F)cc1	-	-	-	42	-	-	-	-	19
CCc1ccc(C(=O)NN(C(=O)c2ccc(CC)cc2)C(C)(C)C)cc1	-	-	-	35	44	61	58	47	34
Nc1ccc(Nc2ccccc2)c(Cl)c1	-	-	-	-	.	.	.	.	.
Cc1cccc(Cl)c1NC(=O)N1CCCN(c2nc3ccc(Cl)cc3s2)CC1	-	.	.	45	-	-	-	-	-
CCC(C)(C(=O)NC1CCCCC1)N(Cc1ccco1)C(=O)c1cnccn1 (stereo not given)	-	-	-	-	.	.	.	.	.
CCc1nnc(NS(=O)(=O)c2ccc(NC(=O)c3cccc(Cl)c3)cc2)s1	-	-	.	-	.	.	.	.	.
COC(=O)CCN(C(=O)c1cccc([N+](=O)[O-])c1)c1ccccn1	-	-	.	-	.	.	.	.	.
CC(C)(C)n1cc(S(=O)(=O)c2ccccc2)[nH]c1=O	-	-	.	41	-	-	-	-	-
CCNC(=O)CSc1nc2ccccc2c(=O)n1-c1cc(OC)ccc1OC	-	-	-	-	.	.	.	.	.
COc1cc(/C=N/NC(=O)C(Cc2c[nH]c3ccccc23)NC(=O)OCC(C)C)cc([N+](=O)[O-])c1O (stereo not given)	-	-	-	-	.	.	.	.	.
Cc1ccc(CNC(=O)c2cc(C)nn2-c2ccccc2)cc1	-	.	.	-	.	.	.	.	.
CN(C)/C=C/C(=O)c1ncc(C(F)(F)F)cc1Cl	-	-	.	28	-	-	-	-	-
CC(C)C(=O)Nc1ccc(N2CCN(c3ccc(F)cc3)CC2)cc1	-	-	.	31	-	-	-	-	-
O=C(N/N=C/c1ccc(Cl)c([N+](=O)[O-])c1)c1cc(-c2ccc3c4c(cccc24)CC3)n[nH]1	-	.	.	45	-	-	18	-	23
COc1ccc(/C=C/C(=O)OCC(=O)Nc2c(C)cccc2C)cc1	-	-	.	-	.	.	.	.	.
COc1ccc(N2CCN(CC(O)COc3ccccc3[N+](=O)[O-])CC2)cc1 (stereo not given)	-	-	-	37	-	-	49	-	34
Cc1ccc(-n2c(SCC(N)=O)nc3c(c2=O)C2(CCCC2)Cc2ccccc2-3)cc1	-	-	-	35	-	47	43	29	42
Cc1cc(Br)ccc1OCCCCNC(C)(C)C	-	-	-	-	.	.	.	.	.
O=C(CCc1ccccc1O)N/N=C/c1ccc(Sc2cccc3cccnc23)o1	-	-	-	37	-	-	34	22	22
COc1ccc(COC(=O)c2ccc3c(=O)n4c(nc3c2)CCC4)cc1F	-	.	.	59	-	-	-	-	10
O=C(CSc1cccc2cccnc12)N/N=C/c1ccc(O)cc1	-	.	.	-	.	.	.	.	.
CCN(CC)C(=O)CSC1=C(C#N)C(c2cccs2)C=C(C)N1 (stereo not given)	-	-	-	-	.	.	.	.	.

Bioassay records from PubChem.
